Measured values gathered from unrelated publications.
Converted amounts (≈) assume the structure as drawn.

| Structure (SMILES) | organism | test | system | setting | quantity | value |
| --- | --- | --- | --- | --- | --- | --- |
| CC[C@H](C)[C@H]1C(=O)N2CCC[C@H]2C(=O)O[C@H](C(C)(C)C)C[C@@H](C)C[C@H](O)[C@H](C)C2=N[C@@H](CCC(=O)N[C@@H](Cc3ccc(OC)cc3)C(=O)N(C)[C@@H](C)C(=O)N1C)CS2 | Zika virus | viral replication | Huh7.5 | 24 h | IC50 | 0.015 µM |
| C[n+]1ccc(/C=C2\Sc3ccccc3N2CCCN2CCCCC2)c2ccccc21.[I-] | Pseudomonas aeruginosa | microbial growth, broth dilution | ATCCBAA2108 | drug-resistant strain | MIC | 64 µg/mL |
| [2H]C([2H])(c1cc(F)c(F)cc1F)n1c(=O)n(Cc2ncn(C)n2)c(=O)[nH]/c1=N\c1cc2cn(C)nc2cc1Cl | Alphacoronavirus 1 | viral replication, inhibitor, qPCR | CRFK |  | EC50 | ~50 µM |
| O=C(N[C@H](CO)[C@H](O)c1ccc([N+](=O)[O-])cc1)C(Cl)Cl | Bacillus | microbial growth, broth dilution | ATCC27859 | 18 h | MIC | 0.98 µg/mL (≈ 3.03 µM) |
| CCOC(=O)c1cc(-c2cccc(NC(=O)Nc3ccc(Cl)c(Cl)c3)c2)on1 | Mycobacteroides abscessus | microbial growth, broth dilution | ATCC19977 | 48 h | MIC | > 64 µg/mL |
| CCCCCOc1ccc(-c2cc(-c3ccc(C(=O)N[C@H]4C[C@@H](O)[C@@H](O)NC(=O)[C@@H]5[C@@H](O)[C@@H](C)CN5C(=O)[C@H]([C@H](O)CC(N)=O)NC(=O)[C@H]([C@H](O)[C@@H](O)c5ccc(O)c(OS(=O)(=O)O)c5)NC(=O)[C@@H]5C[C@@H](O)CN5C(=O)[C@H]([C@@H](C)O)NC4=O)cc3)no2)cc1 | Kluyveromyces marxianus | biofilm formation |  | 1 µg/mL | inhibition | 53% |
| COC(=O)c1cc(-c2cccc(NC(=O)Nc3ccc(F)c(F)c3)c2)on1 | Mycobacteroides abscessus | microbial growth, broth dilution | ATCC19977 | 48 h | MIC | > 64 µg/mL |
| O=C(N[C@H](CO)[C@H](O)c1ccc([N+](=O)[O-])cc1)C(Cl)Cl | Bacillus | microbial growth, broth dilution | ATCC27859 |  | MIC | 0.98 µg/mL (≈ 3.03 µM) |
| CC1CCN(CCCN2/C(=C/c3cc[n+](C)c4ccccc34)Sc3ccccc32)CC1.[I-] | Pseudomonas aeruginosa | microbial growth, broth dilution | ATCCBAA2108 | drug-resistant strain | MIC | 16 µg/mL |
| COC(=O)c1cc(-c2cccc(NC(=O)Nc3ccc(Cl)c(C(F)(F)F)c3)c2)on1 | Mycobacteroides abscessus | microbial growth, broth dilution | ATCC19977 | 48 h | MIC | > 64 µg/mL |
